Data set [1] relates to Hepatitis B virus. Put plainly: Antiviral activity against Hepatitis B virus infected in human HepG2.2.15.7 assessed as reduction in HBV DNA level incubated for 9 days media replaced every 3 days once with test compound by RT-PCR analysis. It counts as functional, organism-based. Put shortly: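 HepG2.2.15.7 cells, 1 × 10^4 per well, settled 24 h before exposure to a range of concentrations; drug-containing medium renewed every three days. At day nine, supernatant HBV DNA quantified by real-time PCR. IC50 is the concentration giving 50% inhibition of supernatant HBV DNA.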

Data set [2] can be described thus: Cytotoxicity against human HepG2.2.15.7 cells assessed as reduction in cell viability. It counts as cell-based. Put shortly: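 HepG2.2.15.7 cells, 1 × 10^4 per well, seeded 24 h, then kept nine days with graded concentrations, medium with drug renewed every three days. Viability read by tetrazolium dye method. CC50 is the concentration reducing viable cells by 50%.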

As a reminder, the IC50 is the concentration needed to halve the response being measured. A word on the CC50: it is the concentration at which the toxic effect on the cells reaches its halfway point.

A value given as a limit tells only on which side of the number the result lay.

As for `C=C1[C@@H](n2ccc3c(N)ncnc32)[C@H](O)[C@H](O)[C@@]1(C)CO`, the IC50 in data set [1] was over 100 µM. Further, the CC50 in data set [2] was over 100 µM.

Regarding `C=Cc1cn([C@@H]2C(=C)[C@](C)(CO)[C@@H](O)[C@H]2O)c2ncnc(N)c12`, the IC50 in data set [1] is over 100 µM. Moreover, in data set [2], the CC50 is over 100 µM.

Take `C=C1[C@@H](n2cc(Br)c3c(N)ncnc32)[C@H](O)[C@H](O)[C@@]1(C)CO`: in data set [1], the IC50 came out at 8.3 µM. In addition, the CC50 in data set [2] is over 100 µM.

For `C=C1[C@@H](n2cc(F)c3c(N)ncnc32)[C@H](O)[C@H](O)[C@@]1(C)CO`, in data set [1], the IC50 was over 100 µM. Further, in data set [2], the CC50 was over 100 µM.

For `C#Cc1cn([C@@H]2C(=C)[C@](C)(CO)[C@@H](O)[C@H]2O)c2ncnc(N)c12`, in data set [1], the IC50 is 6.3 µM. Also, the CC50 in data set [2] is over 100 µM.

For `C=C1[C@@H](n2cc(Cl)c3c(N)ncnc32)[C@H](O)[C@H](O)[C@@]1(C)CO`, the IC50 in data set [1] came out at 22.9 µM. Also, in data set [2], the CC50 is over 100 µM.

Turning to `C=C1[C@@H](n2cc(I)c3c(N)ncnc32)[C@H](O)[C@H](O)[C@@]1(C)CO`, in data set [1], the IC50 turned out to be 3.4 µM. For the same compound, the CC50 in data set [2] turned out to be 87.5 µM.

As for `Nc1ncnc2c1ncn2[C@@H]1C[C@H](CO)[C@@H](O)[C@H]1O` [ARISTEROMYCIN], the IC50 in data set [1] was over 3 µM. For the same compound, the CC50 in data set [2] is over 3 µM.

`C=C1[C@H](CO)[C@@H](O)C[C@@H]1n1cnc2c(=O)[nH]c(N)nc21` [ENTECAVIR]: in data set [1], the IC50 came to 0.00018 µM. Moreover, the CC50 in data set [2] is over 0.1 µM.

The values above are taken from ChEMBL document CHEMBL4699415, “Synthesis and anti-HBV activity of carbocyclic nucleoside hybrids with salient features of entecavir and aristeromycin” (RSC Med Chem, 2020).
